Source: PubChem BioAssay
HGIII-sPLA2 inh: Blocks human group III sPLA2 activity; QFRET BODIPY PC-A2 liposome hydrolysis, fluorescence; inhibition, % at 12.2 µM; 370,000 tested, 0.56% active;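 active = inhibition above mean plus 3 SD of compounds lying within the high and low control bounds, cut at about 19% in these data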;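 note: 0% = median of test compound wells and 100% = no enzyme DMSO wells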
CendR NRP1 mod: alters CendR peptide binding to human NRP-1; inhibition, % at 25 µM; O14786; FAM-RPARPAR peptide binding to NRP-1, fluorescence polarization; AID 602438; 360,000 tested, 0.85% active;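 active = inhibition or corrected inhibition above about 18%, plus a signal ratio from 0.5 to 1.5, limit read from the data, passing the limit was not always enough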
Target sequence (O14786 whole entry, looked up): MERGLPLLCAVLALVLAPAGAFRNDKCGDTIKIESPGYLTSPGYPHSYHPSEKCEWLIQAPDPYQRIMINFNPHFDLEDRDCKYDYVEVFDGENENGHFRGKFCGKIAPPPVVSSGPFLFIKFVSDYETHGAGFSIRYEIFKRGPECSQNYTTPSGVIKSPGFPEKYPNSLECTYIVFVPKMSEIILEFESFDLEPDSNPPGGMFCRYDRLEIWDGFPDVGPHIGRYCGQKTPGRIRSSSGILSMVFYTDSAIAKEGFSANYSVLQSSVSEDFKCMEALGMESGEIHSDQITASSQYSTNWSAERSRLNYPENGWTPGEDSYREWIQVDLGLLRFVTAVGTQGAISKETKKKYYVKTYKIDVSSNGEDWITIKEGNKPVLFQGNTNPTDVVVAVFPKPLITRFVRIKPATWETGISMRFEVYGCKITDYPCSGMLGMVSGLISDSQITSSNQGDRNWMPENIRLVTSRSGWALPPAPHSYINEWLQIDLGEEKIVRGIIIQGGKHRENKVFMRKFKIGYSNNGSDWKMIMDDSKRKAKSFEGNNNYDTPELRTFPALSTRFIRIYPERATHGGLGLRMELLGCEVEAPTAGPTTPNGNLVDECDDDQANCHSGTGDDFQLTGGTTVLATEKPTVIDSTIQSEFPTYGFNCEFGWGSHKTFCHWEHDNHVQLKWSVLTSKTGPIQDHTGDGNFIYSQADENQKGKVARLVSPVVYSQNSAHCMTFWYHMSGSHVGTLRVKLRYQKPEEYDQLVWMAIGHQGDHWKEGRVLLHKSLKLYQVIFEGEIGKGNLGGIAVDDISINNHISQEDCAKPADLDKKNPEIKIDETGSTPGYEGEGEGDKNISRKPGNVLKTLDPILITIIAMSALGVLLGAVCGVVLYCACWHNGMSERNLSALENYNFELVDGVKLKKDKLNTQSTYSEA
m5-HT2A agonist: mouse HTR2A agonism via beta-arrestin recruitment. 360,000 tested, 0.66% active. P35363. CHO-K1 mHTR2A beta-arrestin complementation, luminescence; percent of 30 µM serotonin response. AID 624169. activation, % at 7.6 µM;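 active = activation above a run cutoff, the mean activation of all tested compounds plus 3 SD, cut at about 14% in these data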;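 note: 0% = plate median of compound wells and 100% = 30 µM serotonin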
M18AAP inhibitor: blocks P. falciparum M18 aspartyl aminopeptidase. recombinant PfM18AAP, H-Glu-NHMec fluorogenic cleavage. inhibition, % at 7.35 µM. 290,000 tested, 1.2% active;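 active = inhibition above the campaign mean inhibition over all tested compounds plus 3 SD, cut at about 28% in these data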;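 note: 0% = plate median of test compound wells and 100% = 2 mM ZnCl2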
Arr AP2 block: inhibitors of human beta-arrestin and AP2 interaction | 340,000 tested, 0.31% active | FITC-arrestin peptide / GST-AP2 beads, flow cytometry; AP2 beta2 appendage carries R879A mutation | AID 504490 | inhibition, % at 10 µM;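 active = inhibition above a set limit, near 3 SD of compounds lacking own fluorescence, cut at about 54% in these data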;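 note: plate controls were DMSO wells for no effect and 5 µM unlabelled arrestin peptide for full effect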
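System: GST-AP2 R879A bound to glutathione beads, E. coli-expressed. Also added: 50 nM FITC-arrestin peptide. Schedule: compound with beads 12 min RT, then probe 1 h RT. Signal: bead flow cytometry, FITC channel. Read-out basis: percent response.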
Hep lipid drop: hepatic lipid droplet formation modulation; AML12 mouse hepatocytes, oleate lipid droplets, BODIPY imaging; inhibition, % at 6.5 µM; 240,000 tested, 0.4% active;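 active = lipid droplet intensity inhibited by at least 50%, with more than 500 cells counted; inconclusive = wells with under 300 cells, treated as cytotoxic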
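Test system: AML12 mouse liver cells; schedule: overnight exposure; technique: high-content imaging of BODIPY-stained droplets and DAPI nuclei; read-out: % inhibition of corrected integrated BODIPY droplet signal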
MOR ag counter: activates human mu opioid receptor in HTR2A counterscreen; shares compounds with m5-HT2A agonist; U2OS OPRM1 beta-arrestin PathHunter, luminescence; DMSO 0%, DAMGO 9.3 µM 100%; activation, % at 9.3 µM; 2,300 tested, 5.3% active;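 active = mean activation above the mean of DMSO-only wells plus 3 SD, cut at about 0.5% in these data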
HTR2A ag conf: confirmation of mouse HTR2A serotonin receptor agonists | AID 624381 | 2,300 tested, 19% active | CHO-K1 PathHunter beta-arrestin recruitment, luminescence; DMSO 0%, 30 µM serotonin 100% | shares compounds with m5-HT2A agonist | activation, % at 7.6 µM;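 active = mean activation across triplicates above the hit threshold derived in the original primary screen, cut at about 15% in these data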
* = called active by the depositor; ? = inconclusive; nt = not tested or not shown. Most compounds without a hit are left out; they make up all but 3.3% or so of the library.

SMILES	HGIII-sPLA2 inh	CendR NRP1 mod	m5-HT2A agonist	M18AAP inhibitor	Arr AP2 block	Hep lipid drop	MOR ag counter	HTR2A ag conf
C[C@@H](O)C#Cc1ccc2c(c1)O[C@H](CN(C)C(=O)Nc1ccccc1)[C@@H](C)CN([C@@H](C)CO)S2(=O)=O	4	-2	15*	nt	nt	nt	0	8
CCCNc1nc(N2CCOCC2)nc(N2CCOCC2)n1	-5	-3	-2	1	-8	1	nt	nt
O=C(Cc1cccs1)Nc1nnc(-c2ccccc2)s1	2	-1	5	3	-6	-10	nt	nt
Cn1nc(C(C)(C)C)cc1C(=O)N1CCCCC1c1cc(C(=O)NCc2cccnc2)no1 (configuration not stated)	-1	-18	15*	nt	nt	nt	0	1
CCOc1ccc(-n2c(SCC(=O)Nc3ccc4c(c3)OCCO4)nnc2-c2ccncc2)cc1	1	nt	nt	nt	nt	nt	nt	nt
CCOc1ccccc1/C=N/NC(=O)C[n+]1ccccc1	7	7	-6	nt	-3	nt	nt	nt
O=C(NC1CC1)c1ccccc1NC(=O)c1ccccc1OC(F)F	2	-3	3	nt	nt	nt	nt	nt
O=C1N2CCc3ccccc3C2CS(=O)(=O)N1CCc1ccccc1 (configuration not stated)	1	nt	nt	nt	nt	nt	nt	nt
O=c1cc(CSc2ccccc2)[nH]c(=S)[nH]1	1	4	2	3	4	nt	nt	nt
CCn1ccnc1CN(C)C(=O)c1cc(COc2ccccc2SC)on1	-9	8	-1	0	17	-7	nt	nt
CCN(CC)CCn1c(NC(=O)c2ccc(C)cc2)nc2ccccc21	-1	-12	25*	-4	-6	-15	nt	8
CC(=O)N1CCC(C(=O)N2c3ccccc3N=C(c3ccc4c(c3)OCO4)C2C(=O)Nc2c(C)cccc2C)CC1 (configuration not stated)	-2	-9	4	nt	nt	nt	nt	nt
CC1COC(c2cccn2Cc2ccccc2Cl)=N1 (configuration not stated)	14	-12	24*	-7	33	nt	0	-2
CN(C)S(=O)(=O)NC(=O)C1=C(N2CCCC2)COC1=O	9	-1	23*	nt	25	nt	-1	-4
CCc1nc2c(OCC(=O)C(C)(C)C)cccn2c1N(C)C(=O)CC(C)C	-5	-2	16*	nt	nt	nt	-1	-3
O=C(Nc1ccc(N2CCOCC2)cc1)c1ccc(COc2ccccc2)cc1	5	1	-1	4	3	14	nt	nt
CCc1ccc(CN(C(=O)c2oc3ccccc3c2C)C2CCS(=O)(=O)C2)cc1 (configuration not stated)	-12	5	15*	-1	0	5	0	-3
c1ccc(CN2CCN(c3ncccn3)CC2)cc1	17	-7	35*	0	-5	8	0	98*
COc1cc(/C=C/C(=O)c2cccc([N+](=O)[O-])c2)cc(OC)c1OC	-1	-16	-1	8	-6	-11	nt	nt
O=C(Nc1ccc(Br)cc1C(=O)O)c1ccc2c(c1)C(=O)N(Cc1ccccc1)C2=O	1	-82	15*	2	2	-7	0	-1
O=S1(=O)c2ccc(N3CCSCC3)cc2Oc2ccccc2CN1Cc1cn(Cc2ccc(C(F)(F)F)cc2)nn1	6	nt	nt	nt	nt	nt	nt	nt
COC(=O)C1=C(C)N(Cc2ccccc2C(F)(F)F)C(=NCc2ccc(C(F)(F)F)cc2)NC1c1ccc(C(F)(F)F)cc1 (configuration not stated)	-1	nt	nt	nt	nt	nt	nt	nt
CCS(=O)(=O)Nc1ccc(-c2cc(-c3ccccc3)c3cc(C)ccc3n2)cc1	-42	-12	15*	-12	0	-6	0	4
O[C@@H](c1cc(C(F)(F)F)nc2c(C(F)(F)F)cccc12)[C@H]1CCCCN1	-13	5	26*	nt	-10	nt	0.9*	14
CCOc1ccc(-c2cc(C(=O)NCc3cc(OC)cc(OC)c3)[nH]n2)c(C)c1	-3	5	6	nt	nt	nt	nt	nt
SMILES	HGIII-sPLA2 inh	CendR NRP1 mod	m5-HT2A agonist	M18AAP inhibitor	Arr AP2 block	Hep lipid drop	MOR ag counter	HTR2A ag conf
O=C(CCS(=O)(=O)c1ccccc1)Nc1nc2c(s1)COc1ccccc1-2	-16	-6	22*	8	14	nt	0	-5
Cc1c(C(=O)NNC(=O)c2ccccc2O)oc2ccccc12	12	4	-6	nt	nt	nt	nt	nt
COc1ccc(CNS(=O)(=O)CC2NCc3ccc(C)cc32)cc1 (configuration not stated)	8	nt	nt	nt	nt	nt	nt	nt
Cc1cc(O)c2c(c1)CC1C3CCC4CC(=O)CCC4(C)C3CC(=O)C21C (configuration not stated)	-1	8	-2	nt	19	nt	nt	nt
Cc1cc(=O)oc2c(C)c(OC(C)C(=O)NCCCN3CCOCC3)ccc12 (configuration not stated)	-4	3	16*	-3	-6	13	0	-4
c1cncc(CNc2nc(N3CCOCC3)nc(N3CCOCC3)n2)c1	1	4	16*	-10	4	17	0	-5
CN(CC(=O)Nc1ccc(F)c(F)c1F)C(=O)CCN1C(=O)C2CCCCC2C1=O (configuration not stated)	-2	7	0	nt	-6	nt	nt	nt
CC12CCC(C(=O)N(CCCCN3CCN(c4ccccn4)CC3)C1=O)C2(C)C (configuration not stated)	0	3	28*	-7	-13	-5	-1	90*
COc1ccccc1NS(=O)(=O)c1cc(NC(=O)CCc2nc3ccccc3c(=O)[nH]2)ccc1C	-16	-15	-6	nt	-3	nt	nt	nt
COc1ccccc1S(=O)(=O)N(C)C[C@H]1OCc2cnnn2CCCC(=O)N([C@@H](C)CO)C[C@H]1C	2	-2	3	nt	nt	nt	nt	nt
CC(CCc1ccccc1)NC(=O)c1ccccc1Cl (configuration not stated)	-1	-5	24*	-3	11	4	0	-4
CC(C)(CO)C(O)C(=O)NCCCO (configuration not stated)	15	-1	18*	nt	12	nt	-1	0
O=S(=O)(NCc1ccccc1)c1ccc(-c2cnc(C3CC3)o2)cc1	3	6	1	-6	2	0	nt	nt
COc1cccc(C(=O)NCC(=O)OCC(=O)Nc2cc(OC)c([N+](=O)[O-])cc2C)c1	6	-3	17*	0	0	5	-1	-4
CCn1cc([N+](=O)[O-])c(C(=O)N2N=C(c3ccc(Cl)c(Cl)c3)CC2c2ccccc2O)n1 (configuration not stated)	-47	4	-3	5	-2	23	nt	nt
COC(=O)[C@@]12C[C@@H](CC(=O)NCCCN3CCCC3=O)C(=O)N(Cc3ccc4c(c3)OCO4)C1=CCC(C)(C)C2	-4	4	-1	nt	nt	nt	nt	nt
Nc1cc(=O)[nH]c(SCc2csc(-c3ccccc3)n2)n1	2	8	19*	-1	-5	4	-1	-3
Cc1cccc2c(C(=O)n3cccn3)cc(-c3ccccc3Cl)nc12	-5	-12	3	-3	0	3	nt	nt
